In ChEMBL document CHEMBL1128576, “Time-resolved ligand exchange reactions: kinetic models for competitive inhibitors with recombinant human renin” (J Med Chem, 1995):

Tests used:
[1] = Half life period of the compound.; format: ADME
Outline: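 Half-life was calculated as ln2/koff (first-order decay). koff came from paired fluorescent-probe ligand exchange with recombinant human renin: 5.0×10^-8 M renin, 5.0×10^-7 M probe, pH 7.4 HEPES/octyl glucoside buffer, 37 °C, 5-min preincubation. The two curves were fitted simultaneously, with the probe rate constants held fixed.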

[2] = target: T1, Renin (Homo sapiens) (UniProt P00797); test: (§1) Component […] rate constant by the compound against Renin was determined; set-up: unit not given here
T1 sequence (whole entry): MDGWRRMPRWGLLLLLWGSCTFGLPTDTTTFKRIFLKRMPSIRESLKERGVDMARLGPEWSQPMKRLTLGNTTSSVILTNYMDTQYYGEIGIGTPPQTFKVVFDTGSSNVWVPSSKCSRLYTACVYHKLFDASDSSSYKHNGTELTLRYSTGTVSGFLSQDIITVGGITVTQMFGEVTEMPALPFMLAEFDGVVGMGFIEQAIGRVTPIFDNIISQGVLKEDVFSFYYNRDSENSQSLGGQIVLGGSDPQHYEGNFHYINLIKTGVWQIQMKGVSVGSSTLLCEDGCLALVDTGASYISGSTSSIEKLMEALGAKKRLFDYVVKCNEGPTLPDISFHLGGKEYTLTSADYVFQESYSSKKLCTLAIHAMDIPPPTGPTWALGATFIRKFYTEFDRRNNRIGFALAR

[3] = target: T1, Renin (Homo sapiens); test: as §1

| Compound | half-life [1] [min] | Koff [2] | k on [3] [M⁻¹ s⁻¹] |
| --- | --- | --- | --- |
| CC(C)C[C@H](O)[C@H](O)[C@H](CC1CCCCC1)NC(=O)[C@@H](CC(=O)N(CC(=O)N(C)CCc1ccccn1)[C@@H](C)c1ccccc1)Cc1csc(N)n1 | 8.6 | 0.00135 | 6.68e+06 |
| CC(C)C[C@H](O)[C@H](O)[C@H](CC1CCCCC1)NC(=O)[C@@H](CC(=O)N(CC(=O)N(C)CCN1CCOCC1)[C@@H](C)c1ccccc1)Cc1csc(N)n1 | 2.4 | 0.00481 | 2.07e+06 |
| CC(C)C[C@H](O)[C@H](O)[C@H](CC1CCCCC1)NC(=O)[C@@H](CC(=O)N(CC(=O)N(C)CCc1ccccn1)CC1(C)CCCCC1)Cc1csc(N)n1 | 20.3 | 0.000569 | 1.22e+07 |
| CC(C)C[C@H](O)[C@H](O)[C@H](CC1CCCCC1)NC(=O)[C@@H](CC(=O)N(CC(=O)N(C)CCC(=O)N1CCOCC1)[C@@H](C)c1ccccc1)Cc1csc(N)n1 | 8.9 | 0.0013 | 2e+06 |
| CC(C)C[C@H](O)[C@H](O)[C@H](CC1CCCCC1)NC(=O)[C@@H](CC(=O)N(CC(=O)N(C)CCc1ccccn1)CC1CCCCCC1)Cc1csc(N)n1 | 49.4 | 0.000234 | 8.63e+06 |
| CC(C)C[C@H](O)[C@H](O)[C@H](CC1CCCCC1)NC(=O)[C@@H](CC(=O)N(CC(=O)N(C)CCN(C)C(=O)N1CCOCC1)[C@@H](C)c1ccccc1)Cc1csc(N)n1 | 8.7 | 0.00133 | 5.43e+06 |
| COC1(CN(CC(=O)N(C)CCc2ccccn2)C(=O)C[C@@H](Cc2csc(N)n2)C(=O)N[C@@H](CC2CCCCC2)[C@@H](O)[C@@H](O)CC(C)C)CCCCC1 | 6.6 | 0.00175 | 2.28e+06 |
| CC(C)C[C@H](O)[C@H](O)[C@H](CC1CCCCC1)NC(=O)[C@@H](CC(=O)N(CC(=O)N(C)CCc1ccccn1)CC1CCCCC1)Cc1csc(N)n1 | 41.3 | 0.00028 | 5.93e+06 |
